Measured values: ChEMBL document CHEMBL4196175, “First SAR Study for Overriding NRAS Mutant Driven Acute Myeloid Leukemia” (J Med Chem, 2018)
Each block holds one molecule with its values, some of them ahead of it. The source made the active and inactive calls. The rule behind the calls is not given here.

Tests used:
[1] = Cmax in mouse at 10 mg/kg, po; assay type: ADME, organism-based; set-up: dose 10 mg/kg, route oral; conditions: in vivo
Activated CDC42 kinase 1 [2] = molecular target: T1, Activated CDC42 kinase 1 (Homo sapiens, UniProt Q07912); assay: Inhibition of ACK1 in human OCI-AML3 cells harboring NRAS Q61L mutant assessed as reduction in P70S6K1 phosphorylation at Thr421/Ser424 after 2 hrs by Western blot analysis; assay type: cell-based
Procedure, shortened: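 Ba/F3-NRAS-G12D or OCI-AML3 cells exposed 2 h to compounds (1 µM, or a dose series in OCI-AML3); phospho-p70S6K1, phospho-AKT S473, phospho-JNK and phospho-p38 assessed by western blot, actin as loading control.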

OCI-AML-3 [3] = assay: Induction of apoptosis in human OCI-AML3 cells harboring NRAS Q61L mutant assessed as increase in cleaved PARP levels at 1 uM after 24 hrs by Western blot analysis; assay type: functional, cell-based
Procedure, shortened: (§1)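 Cells treated 24 h with indicated concentrations (1 µM; 5 µM also used in Ba/F3-NRAS-G12D); cleaved PARP, cleaved caspase 3, bcl-2 and MCL1 detected by western blot with actin as loading control.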

OCI-AML-3 [4] = assay: Induction of apoptosis in human OCI-AML3 cells harboring NRAS Q61L mutant assessed as decrease in mcl1 levels at 1 uM after 24 hrs by Western blot analysis; assay type: functional, cell-based; procedure, shortened: as §1
[5] = molecular target: Tyrosine-protein kinase Blk (Homo sapiens) (UniProt P51451); assay: Inhibition of human BLK at 1 uM relative to control
[6] = molecular target: Ephrin type-B receptor 1 (Homo sapiens) (UniProt P54762); assay: Inhibition of human EphB1 at 1 uM relative to control
[7] = molecular target: Epithelial discoidin domain-containing receptor 1 (Homo sapiens) (UniProt Q08345); assay: Inhibition of human DDR1 at 1 uM relative to control
[8] = molecular target: Discoidin domain-containing receptor 2 (Homo sapiens) (UniProt Q16832); assay: Inhibition of human DDR2 at 1 uM relative to control
[9] = molecular target: Tyrosine-protein kinase ABL2 (Homo sapiens) (UniProt P42684); assay: Inhibition of human ABL2 at 1 uM relative to control
[10] = molecular target: Mitogen-activated protein kinase 14 (Homo sapiens) (UniProt Q16539); assay: Inhibition of human p38alpha at 1 uM relative to control
[11] = molecular target: Tyrosine-protein kinase HCK (Homo sapiens) (UniProt P08631); assay: Inhibition of human HCK at 1 uM relative to control
[12] = molecular target: Tyrosine-protein kinase CSK (Homo sapiens) (UniProt P41240); assay: Inhibition of human CSK at 1 uM relative to control
[13] = molecular target: Macrophage colony-stimulating factor 1 receptor (Homo sapiens) (UniProt P07333); assay: Inhibition of human FMS at 1 uM relative to control
[14] = molecular target: Tyrosine-protein kinase Fyn (Homo sapiens) (UniProt P06241); assay: Inhibition of human FYN at 1 uM relative to control
[15] = molecular target: Tyrosine-protein kinase JAK1 (Homo sapiens) (UniProt P23458); assay: Inhibition of human JAK1 at 1 uM relative to control
[16] = molecular target: Tyrosine-protein kinase JAK2 (Homo sapiens) (UniProt O60674); assay: Inhibition of human JAK2 at 1 uM relative to control
[17] = molecular target: Serine/threonine-protein kinase SIK1 (Homo sapiens) (UniProt P57059); assay: Inhibition of human SIK1 at 1 uM relative to control
[18] = molecular target: Ephrin type-A receptor 1 (Homo sapiens) (UniProt P21709); assay: Inhibition of human EphA1 at 1 uM relative to control
BaF3 [19] = assay: Induction of apoptosis in mouse BA/F3 cells expressing NRAS-G12D mutant assessed as increase in apoptotic cell after 24 hrs by annexin V/propidium iodide staining based FACS analysis; assay type: functional
Procedure, shortened: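 Apoptosis scored by flow cytometry after FITC-annexin V/propidium iodide dual staining following 24 h exposure, at 1 µM or a range of indicated concentrations; three independent experiments, mean with SD, one-way ANOVA.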

OCI-AML-3 [20] = assay: Cell cycle arrest in human OCI-AML3 cells harboring NRAS Q61L mutant assessed as accumulation at G0/G1 phase at 1 uM after 24 hrs by propidium iodide staining based FACS analysis; assay type: functional
Procedure, shortened: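 OCI-AML3 cells treated 24 h at indicated concentrations, including 1 µM; cell-cycle phase distribution measured by flow cytometry after propidium iodide staining.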

OCI-AML-3 [21] = assay: Antileukemic activity against human OCI-AML3 cells harboring NRAS-Q61L mutant xenografted in immunodeficient mouse assessed as tumor volume at 15 mg/kg/day, po qd administered on day 21 post implantation measured on day 20 post dose (reference value: 100%); assay type: functional
[22] = molecular target: Tyrosine-protein kinase Lyn (Homo sapiens) (UniProt P07948); conditions: 1 uM
[23] = molecular target: RAF proto-oncogene serine/threonine-protein kinase (Homo sapiens) (UniProt P04049); conditions: 1 uM
Activated CDC42 kinase 1 [24] = molecular target: T1, Activated CDC42 kinase 1; conditions: 1 uM
[25] = molecular target: T2, Mitogen-activated protein kinase kinase kinase kinase 2 (Homo sapiens) (UniProt Q12851); conditions: 1 uM
T2 sequence (whole entry): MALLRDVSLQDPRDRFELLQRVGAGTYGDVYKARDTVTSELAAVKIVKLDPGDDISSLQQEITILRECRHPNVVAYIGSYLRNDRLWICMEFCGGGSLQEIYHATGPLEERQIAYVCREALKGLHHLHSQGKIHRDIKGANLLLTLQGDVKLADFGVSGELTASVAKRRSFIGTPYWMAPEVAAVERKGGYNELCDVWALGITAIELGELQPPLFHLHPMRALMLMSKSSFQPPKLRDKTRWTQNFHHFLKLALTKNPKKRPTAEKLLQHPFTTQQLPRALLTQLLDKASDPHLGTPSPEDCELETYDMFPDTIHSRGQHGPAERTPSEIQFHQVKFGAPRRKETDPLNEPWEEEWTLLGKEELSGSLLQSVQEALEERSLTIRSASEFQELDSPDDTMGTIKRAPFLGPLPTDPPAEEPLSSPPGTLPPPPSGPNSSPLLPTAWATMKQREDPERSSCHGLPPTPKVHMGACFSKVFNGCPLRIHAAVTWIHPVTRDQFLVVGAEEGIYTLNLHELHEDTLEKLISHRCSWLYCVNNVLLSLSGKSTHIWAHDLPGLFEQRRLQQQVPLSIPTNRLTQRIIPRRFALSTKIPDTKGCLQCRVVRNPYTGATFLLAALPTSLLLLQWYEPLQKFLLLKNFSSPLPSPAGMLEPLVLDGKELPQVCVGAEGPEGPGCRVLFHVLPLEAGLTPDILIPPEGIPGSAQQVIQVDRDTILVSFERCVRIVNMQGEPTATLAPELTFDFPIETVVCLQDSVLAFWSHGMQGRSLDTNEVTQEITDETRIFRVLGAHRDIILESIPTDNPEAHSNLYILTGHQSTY

BaF3 [26] = assay: Induction of apoptosis in mouse BA/F3 cells expressing NRAS-G12D mutant assessed as increase in cleaved PARP levels at 1 uM after 24 hrs by Western blot analysis; assay type: functional, cell-based; procedure, shortened: as §1

T1 sequence (Q07912 whole entry, looked up): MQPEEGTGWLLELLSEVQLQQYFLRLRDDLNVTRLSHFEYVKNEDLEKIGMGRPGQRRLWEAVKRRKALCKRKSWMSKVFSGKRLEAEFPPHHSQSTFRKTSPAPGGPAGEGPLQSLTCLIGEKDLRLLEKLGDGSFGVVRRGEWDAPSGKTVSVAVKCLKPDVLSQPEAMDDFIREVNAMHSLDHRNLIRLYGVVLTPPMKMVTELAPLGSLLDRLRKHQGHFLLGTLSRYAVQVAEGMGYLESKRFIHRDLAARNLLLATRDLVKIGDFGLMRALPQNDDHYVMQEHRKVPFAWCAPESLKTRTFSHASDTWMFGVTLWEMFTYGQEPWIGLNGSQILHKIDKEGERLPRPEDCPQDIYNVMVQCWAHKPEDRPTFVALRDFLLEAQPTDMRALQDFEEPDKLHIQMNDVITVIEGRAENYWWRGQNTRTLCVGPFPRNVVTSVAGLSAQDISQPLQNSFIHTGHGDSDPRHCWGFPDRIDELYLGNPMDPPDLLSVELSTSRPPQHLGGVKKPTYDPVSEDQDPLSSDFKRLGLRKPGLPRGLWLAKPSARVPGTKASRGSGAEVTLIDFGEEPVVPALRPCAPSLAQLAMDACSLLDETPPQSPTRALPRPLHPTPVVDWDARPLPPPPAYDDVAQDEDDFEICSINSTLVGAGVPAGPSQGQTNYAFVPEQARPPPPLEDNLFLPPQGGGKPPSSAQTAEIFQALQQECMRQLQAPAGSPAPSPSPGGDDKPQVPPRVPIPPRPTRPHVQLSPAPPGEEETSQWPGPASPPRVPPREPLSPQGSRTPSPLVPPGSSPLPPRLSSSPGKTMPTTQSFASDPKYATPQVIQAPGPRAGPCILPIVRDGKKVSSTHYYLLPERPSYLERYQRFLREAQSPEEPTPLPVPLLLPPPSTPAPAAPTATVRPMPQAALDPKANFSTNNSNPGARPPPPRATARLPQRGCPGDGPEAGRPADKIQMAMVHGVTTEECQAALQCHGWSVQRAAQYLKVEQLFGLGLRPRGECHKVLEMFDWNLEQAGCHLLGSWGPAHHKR
Chain of Ephrin type-A receptor 1 (Homo sapiens) (P21709 whole entry): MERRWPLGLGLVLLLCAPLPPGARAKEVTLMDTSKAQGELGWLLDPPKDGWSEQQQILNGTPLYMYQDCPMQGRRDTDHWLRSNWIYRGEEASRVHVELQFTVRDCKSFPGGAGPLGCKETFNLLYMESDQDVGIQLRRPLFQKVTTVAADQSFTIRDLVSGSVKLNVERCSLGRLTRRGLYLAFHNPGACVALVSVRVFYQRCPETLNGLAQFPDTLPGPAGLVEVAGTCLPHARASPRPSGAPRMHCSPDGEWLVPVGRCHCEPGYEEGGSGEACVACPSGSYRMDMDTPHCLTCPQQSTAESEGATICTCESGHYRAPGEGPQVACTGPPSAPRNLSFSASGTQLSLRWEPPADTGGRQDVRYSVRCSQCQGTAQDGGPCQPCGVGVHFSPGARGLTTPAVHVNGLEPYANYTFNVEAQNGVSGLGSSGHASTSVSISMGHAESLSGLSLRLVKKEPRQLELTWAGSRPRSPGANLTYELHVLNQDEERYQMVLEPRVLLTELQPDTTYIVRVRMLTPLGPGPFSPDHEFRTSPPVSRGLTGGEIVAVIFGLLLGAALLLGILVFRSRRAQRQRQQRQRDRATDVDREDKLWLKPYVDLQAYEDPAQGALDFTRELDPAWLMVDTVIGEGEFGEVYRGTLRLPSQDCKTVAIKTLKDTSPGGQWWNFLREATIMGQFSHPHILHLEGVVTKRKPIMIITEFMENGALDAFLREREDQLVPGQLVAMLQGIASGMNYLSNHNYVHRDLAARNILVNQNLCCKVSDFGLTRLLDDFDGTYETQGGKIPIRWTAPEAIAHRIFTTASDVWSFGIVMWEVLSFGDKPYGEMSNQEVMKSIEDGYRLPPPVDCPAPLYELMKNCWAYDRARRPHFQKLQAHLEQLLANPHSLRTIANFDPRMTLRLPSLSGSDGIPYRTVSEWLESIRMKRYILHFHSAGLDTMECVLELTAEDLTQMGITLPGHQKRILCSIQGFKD
Chain of Mitogen-activated protein kinase 14 (Homo sapiens) (Q16539 whole entry): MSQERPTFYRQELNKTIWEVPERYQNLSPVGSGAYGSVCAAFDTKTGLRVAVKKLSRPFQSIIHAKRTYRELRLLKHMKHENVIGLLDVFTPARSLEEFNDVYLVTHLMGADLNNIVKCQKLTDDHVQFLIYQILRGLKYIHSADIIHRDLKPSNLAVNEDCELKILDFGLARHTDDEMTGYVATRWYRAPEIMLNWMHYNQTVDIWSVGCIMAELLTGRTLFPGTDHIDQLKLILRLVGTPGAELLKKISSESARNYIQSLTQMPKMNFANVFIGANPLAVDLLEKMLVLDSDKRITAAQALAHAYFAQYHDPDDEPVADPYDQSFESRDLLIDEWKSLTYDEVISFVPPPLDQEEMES
Chain of Discoidin domain-containing receptor 2 (Homo sapiens) (Q16832 whole entry, the tested form may be a part): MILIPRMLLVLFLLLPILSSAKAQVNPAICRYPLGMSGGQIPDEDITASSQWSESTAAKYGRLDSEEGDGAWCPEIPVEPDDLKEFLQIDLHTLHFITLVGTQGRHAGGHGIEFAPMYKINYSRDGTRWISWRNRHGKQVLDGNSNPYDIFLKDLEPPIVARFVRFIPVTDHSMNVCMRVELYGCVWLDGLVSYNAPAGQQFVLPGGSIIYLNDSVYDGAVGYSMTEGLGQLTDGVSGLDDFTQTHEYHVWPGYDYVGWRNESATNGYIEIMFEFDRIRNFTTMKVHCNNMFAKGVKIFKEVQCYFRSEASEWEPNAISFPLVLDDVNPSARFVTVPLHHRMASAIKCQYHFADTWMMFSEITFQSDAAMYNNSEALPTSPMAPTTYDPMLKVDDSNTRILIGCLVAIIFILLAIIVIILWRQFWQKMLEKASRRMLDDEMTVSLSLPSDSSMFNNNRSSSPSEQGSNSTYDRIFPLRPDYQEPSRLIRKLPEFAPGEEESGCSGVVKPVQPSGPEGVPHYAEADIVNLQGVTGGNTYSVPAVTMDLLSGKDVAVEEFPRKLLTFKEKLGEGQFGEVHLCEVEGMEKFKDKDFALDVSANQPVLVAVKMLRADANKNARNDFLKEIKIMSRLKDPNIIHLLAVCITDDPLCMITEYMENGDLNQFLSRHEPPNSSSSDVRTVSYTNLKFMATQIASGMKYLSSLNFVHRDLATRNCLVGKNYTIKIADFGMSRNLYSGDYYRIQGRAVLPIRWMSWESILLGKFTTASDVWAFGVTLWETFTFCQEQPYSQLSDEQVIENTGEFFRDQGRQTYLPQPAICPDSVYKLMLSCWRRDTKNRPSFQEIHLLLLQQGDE
Chain of Epithelial discoidin domain-containing receptor 1 (Homo sapiens) (Q08345 whole entry, the tested form may be a part): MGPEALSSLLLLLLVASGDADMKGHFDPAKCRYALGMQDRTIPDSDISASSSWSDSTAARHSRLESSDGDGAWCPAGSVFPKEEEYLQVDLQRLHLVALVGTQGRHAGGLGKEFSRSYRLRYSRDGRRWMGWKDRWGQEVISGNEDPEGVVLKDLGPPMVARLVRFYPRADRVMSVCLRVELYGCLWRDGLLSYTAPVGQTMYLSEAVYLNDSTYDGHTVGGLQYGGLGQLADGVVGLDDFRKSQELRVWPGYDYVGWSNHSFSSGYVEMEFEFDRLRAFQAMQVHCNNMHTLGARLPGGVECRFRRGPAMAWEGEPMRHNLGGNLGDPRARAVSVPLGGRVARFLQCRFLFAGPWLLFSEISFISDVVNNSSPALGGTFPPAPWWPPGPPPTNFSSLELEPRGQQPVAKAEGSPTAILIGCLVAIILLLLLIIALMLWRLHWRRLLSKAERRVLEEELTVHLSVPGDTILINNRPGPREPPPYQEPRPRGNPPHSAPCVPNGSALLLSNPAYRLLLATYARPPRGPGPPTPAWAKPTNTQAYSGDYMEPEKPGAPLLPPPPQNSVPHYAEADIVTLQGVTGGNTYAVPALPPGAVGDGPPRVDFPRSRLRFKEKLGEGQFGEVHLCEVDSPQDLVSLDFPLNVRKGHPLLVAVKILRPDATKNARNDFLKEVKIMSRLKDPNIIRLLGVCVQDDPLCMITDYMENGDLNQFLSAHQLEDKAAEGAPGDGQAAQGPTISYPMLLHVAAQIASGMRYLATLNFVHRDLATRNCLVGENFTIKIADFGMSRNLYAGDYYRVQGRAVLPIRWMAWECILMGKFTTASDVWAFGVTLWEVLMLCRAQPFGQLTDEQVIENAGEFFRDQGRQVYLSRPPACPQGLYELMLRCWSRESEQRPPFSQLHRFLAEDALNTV
Chain of Tyrosine-protein kinase Blk (Homo sapiens) (P51451 2-505 limits assumed): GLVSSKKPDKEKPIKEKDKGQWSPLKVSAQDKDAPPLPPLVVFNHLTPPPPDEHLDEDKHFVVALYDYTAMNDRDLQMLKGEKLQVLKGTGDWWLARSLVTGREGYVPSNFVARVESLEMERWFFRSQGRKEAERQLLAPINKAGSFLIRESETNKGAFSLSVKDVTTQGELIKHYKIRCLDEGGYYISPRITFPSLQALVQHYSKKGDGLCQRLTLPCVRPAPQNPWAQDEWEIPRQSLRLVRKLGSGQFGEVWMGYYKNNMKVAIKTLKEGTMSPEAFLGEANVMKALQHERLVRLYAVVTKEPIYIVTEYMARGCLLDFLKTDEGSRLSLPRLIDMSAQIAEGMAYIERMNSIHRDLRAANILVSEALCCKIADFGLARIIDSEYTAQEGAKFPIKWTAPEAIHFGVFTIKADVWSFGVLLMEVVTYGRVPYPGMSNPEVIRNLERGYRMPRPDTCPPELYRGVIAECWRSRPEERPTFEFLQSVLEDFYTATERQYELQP

SMILES: Cc1ccc(NC(=O)c2cccc(C(F)(F)F)c2)cc1N1Cc2cnc(N)nc2N(C)C1=O
Cmax [1]: 2410 ng/mL
inhibition (Activated CDC42 kinase 1 [2]): Dose-dependent effect
Activity (OCI-AML-3 [3]): Active
Activity (OCI-AML-3 [4]): Active
inhibition [5]: 95.9%
inhibition [6]: 96.9%
inhibition [7]: 97.8%
inhibition [8]: 98.1%
inhibition [9]: 98.3%
inhibition [10]: 98.9%
inhibition [11]: 98.9%
inhibition [12]: 98.9%
inhibition [13]: 99.1%
inhibition [14]: 99.2%
inhibition [15]: 94.9%
inhibition [16]: 94.4%
inhibition [17]: 91.6%
inhibition [18]: 90.7%
Activity (BaF3 [19]): Dose-dependent effect
Activity (OCI-AML-3 [20]): Active
Activity (OCI-AML-3 [21]): 41.9%
inhibition [22]: 99.4%
inhibition [23]: 99.4%
inhibition (Activated CDC42 kinase 1 [24]): 100%
inhibition [25]: 93.8%

inhibition (Activated CDC42 kinase 1 [2]): Dose-dependent effect
SMILES: CC(=O)N1CCN(c2ccc(Nc3ncc4c(n3)N(C)C(=O)N(c3cc(NC(=O)c5cccc(C(F)(F)F)c5)ccc3C)C4)cn2)CC1
Activity (BaF3 [26]): Active
Activity (OCI-AML-3 [3]): Active
Activity (OCI-AML-3 [4]): Active
Activity (OCI-AML-3 [20]): Active
